Test results taken from ChEMBL document CHEMBL4665666, “Discovery and characterization of trypanocidal cysteine protease inhibitors from the 'malaria box'” (Eur J Med Chem, 2019).
pIC50, pKi: −log10 of the molar value. Active and inactive are the calls of the source. The rule behind the calls is not given here.

What was measured:
[1] = molecular target: Cruzipain (Trypanosoma cruzi) (UniProt P25779); assay: Inhibition of recombinant Trypanosoma cruzi cruzain at 100 uM preincubated with enzyme for 5 mins followed by substrate addition in absence of BSA relative to control
Procedure, shortened: (§1)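 For BSA sensitivity, compound was held 5 min with BSA (2 mg/mL in 0.001% Triton X-100), then 5 min with 1 nM cruzain, before substrate was added and activity monitored. Parallel runs omitted BSA under otherwise identical conditions.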

[2] = molecular target: Cruzipain (Trypanosoma cruzi) (UniProt P25779); assay: Inhibition of recombinant Trypanosoma cruzi cruzain at 100 uM using Z-FR-AMC as substrate and measured at 12 sec interval for 5 mins without preincubation by fluorimetric analysis relative to control
Procedure, shortened: (§2)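 Recombinant rhodesain or cruzain (1 nM) in 0.1 M sodium acetate pH 5.5, 0.01% Triton X-100, 1 mM β-mercaptoethanol. Compound at a single concentration, either without or after 10 min enzyme pre-incubation. Z-FR-AMC 2.5 µM, read at 340/440 nm every 12 s for 5 min. Inhibition is relative to DMSO, with E-64 as positive control. Done in duplicate (primary screen) or triplicate.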

[3] = molecular target: Rhodesain (Trypanosoma brucei rhodesiense) (UniProt Q95PM0); assay: Inhibition of recombinant Trypanosoma brucei rhodesain expressed in Pichia pastoris at 10 uM using Z-FR-AMC as substrate preincubated for 10 mins followed by substrate addition and measured at 12 sec interval for 5 mins by fluorimetric analysis relative to control; conditions: time 15.0 min; procedure, shortened: as §2
[4] = molecular target: Cruzipain (Trypanosoma cruzi) (UniProt P25779); assay: Inhibition of recombinant Trypanosoma cruzi cruzain at 100 uM using Z-FR-AMC as substrate preincubated for 10 mins followed by substrate addition and measured at 12 sec interval for 5 mins by fluorimetric analysis relative to control; conditions: time 15.0 min; procedure, shortened: as §2
[5] = molecular target: Cruzipain (Trypanosoma cruzi) (UniProt P25779); assay: Inhibition of recombinant Trypanosoma cruzi cruzain at 100 uM preincubated with BSA for 5 mins followed by incubation with enzyme for 5 mins followed by substrate addition relative to control; conditions: time 10.0 min; procedure, shortened: as §1
[6] = molecular target: Cruzipain (Trypanosoma cruzi) (UniProt P25779); assay: Inhibition of recombinant Trypanosoma cruzi cruzain at 10 uM using Z-FR-AMC as substrate preincubated for 10 mins followed by substrate addition and measured at 12 sec interval for 5 mins by fluorimetric analysis relative to control; conditions: time 15.0 min; procedure, shortened: as §2
[7] = molecular target: Cruzipain (Trypanosoma cruzi) (UniProt P25779); assay: Inhibition of recombinant Trypanosoma cruzi cruzain at 100 uM preincubated for 10 mins in absence of Triton X-100 relative to control
Procedure, shortened: (§3)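 To test detergent sensitivity, cruzain was pre-incubated 10 min at room temperature with compound with no Triton X-100, 0.01% or 0.1% Triton X-100. Cleavage of Z-FR-AMC was then followed at pH 5.5 in acetate buffer. Percent inhibition was compared across detergent levels.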

Cruzipain [8] = molecular target: T1, Cruzipain (Trypanosoma cruzi, UniProt P25779); assay: Inhibition of recombinant Trypanosoma cruzi cruzain using Z-FR-AMC as substrate preincubated for 10 mins followed by substrate addition and measured at 12 sec interval for 5 mins by fluorimetric analysis
Procedure, shortened: (§4)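 Cruzain (recombinant, 1 nM) in 0.1 M sodium acetate pH 5.5 with 0.01% Triton X-100 and 1 mM β-mercaptoethanol; Z-FR-AMC 2.5 µM, read at 340/440 nm every 12 s for 5 min, with or without 10 min enzyme–compound pre-incubation. […] For mechanism and Ki, 0.3–20.0 µM substrate and five inhibitor levels were used, with Lineweaver-Burk plots.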

[9] = molecular target: Rhodesain (Trypanosoma brucei rhodesiense) (UniProt Q95PM0); assay: Inhibition of recombinant Trypanosoma brucei rhodesain expressed in Pichia pastoris at 100 uM using Z-FR-AMC as substrate and measured at 12 sec interval for 5 mins without preincubation by fluorimetric analysis relative to control
Procedure, shortened: (§5)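 Run with no pre-incubation or with 10 min enzyme-compound pre-incubation. Fluorescence read at 340/440 nm. Concentration was set by solubility under assay conditions. Inhibition is against DMSO, with E-64 as positive control; triplicate.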

[10] = molecular target: Cruzipain (Trypanosoma cruzi) (UniProt P25779); assay: Inhibition of recombinant Trypanosoma cruzi cruzain at 100 uM preincubated for 10 mins in presence of 0.01% Triton X-100 relative to control; procedure, shortened: as §3
[11] = molecular target: Rhodesain (Trypanosoma brucei rhodesiense) (UniProt Q95PM0); assay: Inhibition of recombinant Trypanosoma brucei rhodesain expressed in Pichia pastoris at 5 uM using Z-FR-AMC as substrate and measured at 12 sec interval for 5 mins without preincubation by fluorimetric analysis relative to control
Procedure, shortened: as §2, with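 “pre-incubation.” for “pre-incubation. Z-FR-AMC 2.5 µM, read at 340/440 nm every 12 s for 5 min.”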

Trypanosoma cruzi [12] = assay: Trypanocidal activity against Trypanosoma cruzi Y strain trypomastigotes infected in C57BL/6 mouse peritoneal macrophage assessed as reduction in number of trypomastigotes release at 50 uM and measured after day 3 to day 11 post-infection by Neubauer chamber method; assay type: functional, organism-based; conditions: time 11.0 day
Procedure, shortened: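 Thioglycolate-elicited peritoneal macrophages from female C57BL/6 mice, 2 × 10^5/well, infected 2 h at 37°C with Y strain trypomastigotes at 5:1 (parasite:cell) and washed. They were then held with compound (3.125–50 µM) or IFN-γ 100 ng/mL. Trypomastigotes released into the supernatant were counted in a Neubauer chamber at several days after infection. Three independent experiments, each in triplicate.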

[13] = molecular target: Rhodesain (Trypanosoma brucei rhodesiense) (UniProt Q95PM0); assay: Inhibition of recombinant Trypanosoma brucei rhodesain expressed in Pichia pastoris at 5 uM using Z-FR-AMC as substrate preincubated for 10 mins followed by substrate addition and measured at 12 sec interval for 5 mins by fluorimetric analysis relative to control; conditions: time 15.0 min
Procedure, shortened: as §2, with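 “pre-incubation.” for “pre-incubation. Z-FR-AMC 2.5 µM, read at 340/440 nm every 12 s for 5 min.”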

[14] = molecular target: Cruzipain (Trypanosoma cruzi) (UniProt P25779); assay: Inhibition of recombinant Trypanosoma cruzi cruzain at 5 uM using Z-FR-AMC as substrate and measured at 12 sec interval for 5 mins without preincubation by fluorimetric analysis relative to control
Procedure, shortened: as §2, with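 “pre-incubation.” for “pre-incubation. Z-FR-AMC 2.5 µM, read at 340/440 nm every 12 s for 5 min.”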

[15] = molecular target: Rhodesain (Trypanosoma brucei rhodesiense) (UniProt Q95PM0); assay: Inhibition of recombinant Trypanosoma brucei rhodesain expressed in Pichia pastoris at 10 uM using Z-FR-AMC as substrate and measured at 12 sec interval for 5 mins without preincubation by fluorimetric analysis relative to control; procedure, shortened: as §2
[16] = molecular target: Cruzipain (Trypanosoma cruzi) (UniProt P25779); assay: Inhibition of recombinant Trypanosoma cruzi cruzain at 10 uM using Z-FR-AMC as substrate and measured at 12 sec interval for 5 mins without preincubation by fluorimetric analysis relative to control; procedure, shortened: as §2
[17] = tested on: Trypanosoma brucei brucei; assay: Trypanocidal activity against Trypanosoma brucei brucei Squib 427 assessed as reduction in parasite viability; assay type: functional, organism-based
[18] = molecular target: Cruzipain (Trypanosoma cruzi) (UniProt P25779); assay: Inhibition of recombinant Trypanosoma cruzi cruzain at 100 uM preincubated for 10 mins in presence of 0.1% Triton X-100 relative to control; procedure, shortened: as §3
Rhodesain [19] = molecular target: T2, Rhodesain (Trypanosoma brucei rhodesiense, UniProt Q95PM0); assay: Inhibition of recombinant Trypanosoma brucei rhodesain expressed in Pichia pastoris using Z-FR-AMC as substrate preincubated for 10 mins followed by substrate addition and measured at 12 sec interval for 5 mins by fluorimetric analysis
Procedure, shortened: (§6)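 Rhodesain (1 nM) with Z-FR-AMC (2.5 µM) in 0.1 M sodium acetate pH 5.5, 0.01% Triton X-100, 1 mM β-mercaptoethanol, with or without 10 min enzyme-compound pre-incubation. Fluorescence read at 340/440 nm. IC50 by four-parameter nonlinear regression from at least six concentrations in triplicate, with at least two independent runs. Mean ± SEM reported.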

[20] = molecular target: Rhodesain (Trypanosoma brucei rhodesiense) (UniProt Q95PM0); assay: Inhibition of recombinant Trypanosoma brucei rhodesain expressed in Pichia pastoris at 100 uM using Z-FR-AMC as substrate preincubated for 10 mins followed by substrate addition and measured at 12 sec interval for 5 mins by fluorimetric analysis relative to control; conditions: time 15.0 min; procedure, shortened: as §5
Trypanosoma cruzi [21] = assay: Trypanocidal activity against Trypanosoma cruzi Tulahuen C4 assessed as reduction in parasite viability; assay type: functional, organism-based
[22] = molecular target: Cruzipain (Trypanosoma cruzi) (UniProt P25779); assay: Inhibition of recombinant Trypanosoma cruzi cruzain at 5 uM using Z-FR-AMC as substrate preincubated for 10 mins followed by substrate addition and measured at 12 sec interval for 5 mins by fluorimetric analysis relative to control; conditions: time 15.0 min
Procedure, shortened: as §2, with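 “pre-incubation.” for “pre-incubation. Z-FR-AMC 2.5 µM, read at 340/440 nm every 12 s for 5 min.”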

Cruzipain [23] = molecular target: T1, Cruzipain; assay: Competitive inhibition of recombinant Trypanosoma cruzi cruzain by Lineweaver-Burk plot analysis; procedure, shortened: as §4
cathepsin S [24] = molecular target: T3, cathepsin S (Homo sapiens, UniProt P25774); assay: Inhibition of recombinant human cathepsin S expressed in Escherichia coli at 50 uM using Z-VVR-AMC as substrate and measured after 15 mins without preincubation by microplate reader based assay relative to control; conditions: probe Z-VVR-AMC
Procedure, shortened: (§7)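 Run with or without 5 min compound–enzyme pre-incubation. AMC fluorescence at 380/460 nm over 15 min. Inhibition relative to DMSO (2% final); E64 1 µM as positive control. Two independent experiments, each in triplicate.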

[25] = molecular target: Cruzipain (Trypanosoma cruzi) (UniProt P25779); assay: Inhibition of recombinant Trypanosoma cruzi cruzain at 50 uM preincubated for 10 mins in presence of 0.1% Triton X-100 relative to control; procedure, shortened: as §3
Rhodesain [26] = molecular target: T2, Rhodesain; assay: Inhibition of recombinant Trypanosoma brucei rhodesain expressed in Pichia pastoris using Z-FR-AMC as substrate and measured at 12 sec interval for 5 mins without preincubation by fluorimetric analysis; procedure, shortened: as §6
Cruzipain [27] = molecular target: T1, Cruzipain; assay: Inhibition of recombinant Trypanosoma cruzi cruzain using Z-FR-AMC as substrate and measured at 12 sec interval for 5 mins without preincubation by fluorimetric analysis; procedure, shortened: as §4
[28] = molecular target: Cruzipain (Trypanosoma cruzi) (UniProt P25779); assay: Inhibition of recombinant Trypanosoma cruzi cruzain at 50 uM preincubated with BSA for 5 mins followed by incubation with enzyme for 5 mins followed by substrate addition relative to control; conditions: time 10.0 min; procedure, shortened: as §1
cathepsin B [29] = molecular target: T4, cathepsin B (Rattus norvegicus, UniProt P00787); assay: Inhibition of rat cathepsin B at 50 uM using Z-FR-AMC as substrate preincubated for 5 mins followed by substrate addition and measured after 15 mins by microplate reader based assay relative to control; conditions: probe Z-FR-AMC
[30] = molecular target: Cruzipain (Trypanosoma cruzi) (UniProt P25779); assay: Inhibition of recombinant Trypanosoma cruzi cruzain at 50 uM preincubated for 10 mins in presence of 0.01% Triton X-100 relative to control; procedure, shortened: as §3
cathepsin S [31] = molecular target: T3, cathepsin S; assay: Inhibition of recombinant human cathepsin S expressed in Escherichia coli at 50 uM using Z-VVR-AMC as substrate preincubated for 10 mins followed by substrate addition and measured after 15 mins by microplate reader based assay relative to control; conditions: probe Z-VVR-AMC, in the assay text read “preincubated for 5 mins” for “preincubated for 10 mins”, time 20 min; procedure, shortened: as §7
[32] = molecular target: Cruzipain (Trypanosoma cruzi) (UniProt P25779); assay: Inhibition of recombinant Trypanosoma cruzi cruzain at 50 uM preincubated for 10 mins in absence of Triton X-100 relative to control; procedure, shortened: as §3
cathepsin B [33] = molecular target: T4, cathepsin B; assay: Inhibition of rat cathepsin B at 50 uM using Z-FR-AMC as substrate measured after 15 mins without preincubation by microplate reader based assay relative to control; conditions: probe Z-FR-AMC
Procedure, shortened: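 Rat cathepsin B (20 nM) at 25°C in 100 mM sodium phosphate, 100 mM NaCl, 1 mM EDTA, 1 mM DTT, 0.01% CHAPS. Compound pre-incubated 0 or 5 min with enzyme; Z-FR-AMC 50 µM, ex 380/em 440 nm, monitored 15 min. Inhibition is versus 2% DMSO, with 1 µM E64 control. Two independent experiments in triplicate.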

[34] = molecular target: Cruzipain (Trypanosoma cruzi) (UniProt P25779); assay: Inhibition of recombinant Trypanosoma cruzi cruzain at 50 uM preincubated with enzyme for 5 mins followed by substrate addition in absence of BSA relative to control; procedure, shortened: as §1

Chain of Cruzipain (Trypanosoma cruzi) (P25779 123-467 limits assumed): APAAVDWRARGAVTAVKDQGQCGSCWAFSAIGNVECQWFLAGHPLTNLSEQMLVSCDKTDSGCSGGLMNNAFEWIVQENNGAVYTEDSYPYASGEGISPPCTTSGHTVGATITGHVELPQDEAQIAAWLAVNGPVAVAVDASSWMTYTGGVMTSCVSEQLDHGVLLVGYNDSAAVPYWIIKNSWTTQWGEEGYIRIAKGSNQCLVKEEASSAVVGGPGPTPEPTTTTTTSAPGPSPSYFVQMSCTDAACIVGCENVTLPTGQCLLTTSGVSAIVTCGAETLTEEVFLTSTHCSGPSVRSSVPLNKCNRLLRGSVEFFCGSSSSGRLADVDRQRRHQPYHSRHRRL
Chain of Rhodesain (Trypanosoma brucei rhodesiense) (Q95PM0 1-450): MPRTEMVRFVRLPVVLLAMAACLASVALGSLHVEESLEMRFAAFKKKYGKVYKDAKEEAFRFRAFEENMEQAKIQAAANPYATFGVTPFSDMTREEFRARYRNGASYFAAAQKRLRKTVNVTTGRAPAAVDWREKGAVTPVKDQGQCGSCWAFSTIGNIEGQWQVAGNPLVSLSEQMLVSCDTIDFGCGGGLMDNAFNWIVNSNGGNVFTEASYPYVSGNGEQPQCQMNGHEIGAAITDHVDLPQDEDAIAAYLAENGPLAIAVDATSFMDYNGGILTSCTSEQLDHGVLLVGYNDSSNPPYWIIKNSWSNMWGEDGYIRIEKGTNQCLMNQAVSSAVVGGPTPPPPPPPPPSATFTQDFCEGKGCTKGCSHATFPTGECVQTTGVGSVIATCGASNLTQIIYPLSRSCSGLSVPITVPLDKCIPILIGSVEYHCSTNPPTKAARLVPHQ
T1 sequence (P25779 whole entry): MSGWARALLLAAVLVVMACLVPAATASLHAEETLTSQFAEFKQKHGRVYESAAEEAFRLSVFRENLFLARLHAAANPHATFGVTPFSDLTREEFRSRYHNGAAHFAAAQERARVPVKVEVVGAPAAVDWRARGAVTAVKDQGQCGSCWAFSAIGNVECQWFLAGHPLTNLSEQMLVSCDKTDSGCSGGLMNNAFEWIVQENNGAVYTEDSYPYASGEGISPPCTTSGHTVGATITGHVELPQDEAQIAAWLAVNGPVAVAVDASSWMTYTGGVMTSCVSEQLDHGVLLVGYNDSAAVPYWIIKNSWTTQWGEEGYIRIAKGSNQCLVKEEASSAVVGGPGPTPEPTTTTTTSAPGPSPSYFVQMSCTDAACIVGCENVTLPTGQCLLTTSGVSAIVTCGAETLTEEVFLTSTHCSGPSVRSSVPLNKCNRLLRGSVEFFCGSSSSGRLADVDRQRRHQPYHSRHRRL
T2 sequence (Q95PM0 whole entry): as the sequence (Q95PM0 1-450) above
T3 sequence (P25774 whole entry): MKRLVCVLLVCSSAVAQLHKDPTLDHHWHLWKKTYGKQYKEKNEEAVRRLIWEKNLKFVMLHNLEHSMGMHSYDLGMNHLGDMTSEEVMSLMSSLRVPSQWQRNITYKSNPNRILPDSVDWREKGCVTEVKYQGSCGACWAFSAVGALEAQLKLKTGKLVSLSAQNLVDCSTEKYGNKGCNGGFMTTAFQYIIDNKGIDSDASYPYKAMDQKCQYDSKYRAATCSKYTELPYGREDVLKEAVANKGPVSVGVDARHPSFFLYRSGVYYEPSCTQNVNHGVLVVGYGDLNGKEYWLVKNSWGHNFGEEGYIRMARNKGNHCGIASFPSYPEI
T4 sequence (P00787 whole entry): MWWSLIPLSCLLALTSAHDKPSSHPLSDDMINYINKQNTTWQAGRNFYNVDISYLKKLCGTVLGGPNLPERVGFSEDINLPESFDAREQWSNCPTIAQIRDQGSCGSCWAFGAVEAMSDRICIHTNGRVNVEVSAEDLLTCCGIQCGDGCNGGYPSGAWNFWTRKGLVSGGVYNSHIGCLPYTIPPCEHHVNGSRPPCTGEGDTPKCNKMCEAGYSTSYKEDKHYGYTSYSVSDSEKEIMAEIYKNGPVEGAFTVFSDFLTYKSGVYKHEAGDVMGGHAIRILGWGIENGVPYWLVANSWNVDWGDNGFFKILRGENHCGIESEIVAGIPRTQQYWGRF

SMILES: COCCNC(=O)c1ccc(OC2CCN(Cc3ccc(F)c(F)c3)CC2)c(Cl)c1
- inhibition [1]: 79.9%
- inhibition [2]: 29%
- inhibition [3]: 81%
- inhibition [4]: 78%
- inhibition [5]: 64.7%
- inhibition [6]: 66%
- inhibition [7]: 98.3%
- pIC50 (Cruzipain [8]): 5.30
- inhibition [9]: 63%
- inhibition [10]: 68.2%
- inhibition [11]: 42.1%
- Activity (Trypanosoma cruzi [12]): Active
- inhibition [13]: 83.8%
- inhibition [14]: 42%
- inhibition [15]: 14%
- inhibition [16]: 18%
- pIC50 [17]: 4.49
- inhibition [18]: 78.6%
- pIC50 (Rhodesain [19]): 5.05
- inhibition [20]: 75%
- pIC50 (Trypanosoma cruzi [21]): 4.49
- inhibition [22]: 74.5%

SMILES: c1ccc(CNc2nc(Nc3ccccc3)nc3ccccc23)cc1
- pKi (Cruzipain [23]): 5.85
- inhibition at 0.25 h, 50 µM (cathepsin S [24]): 14.8%
- inhibition [2]: 91%
- inhibition [3]: 9%
- inhibition [25]: 28.1%
- inhibition [4]: 90%
- inhibition [6]: 57%
- pIC50 (Rhodesain [26]): 4.52
- inhibition [9]: 85%
- inhibition [11]: 67.1%
- Activity (Trypanosoma cruzi [12]): Active
- inhibition [13]: 82.8%
- pIC50 (Cruzipain [27]): 5.05
- inhibition [14]: 70.8%
- inhibition [28]: 64.4%
- inhibition [15]: 14%
- inhibition at 0.25 h, 50 µM (cathepsin B [29]): 27.5%
- inhibition [30]: 89.8%
- inhibition at 0.25 h, 50 µM (cathepsin S [31]): 4.5%
- inhibition [32]: 82.4%
- inhibition [16]: 62%
- inhibition at 0.25 h, 50 µM (cathepsin B [33]): 28.6%
- inhibition [20]: 94%
- inhibition [34]: 70.2%
- inhibition [22]: 82.3%
